# Experimental data from ChEMBL document CHEMBL5724801, “EUbOPEN Chemogenomics Library - Multiplex” (2024).
# Where “and” joins values, the source holds several entries; their conditions need not be identical. Equal values may be shown once.
# Tested on: Fibroblast
# Assay: Multiplex assay against human fibroblast
# Format: toxicity, cell-based
# In short: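 Cells were classed with CellPathfinder machine-learning gating, first as Hoechst high-intensity objects or normal cells, then (normal cells) as healthy, pyknosed or fragmented nuclei, and finally (pyknosed cells) as mitotic or apoptotic. Staining of live cells at seeding used Hoechst33342, BioTracker Green Microtubule Cytoskeleton Dye, MitoTracker Red and Annexin V Alexa Fluor 680, with imaging on a CQ1 microscope at 37°C and 5% CO2 after compound addition. Tubulin, mitochondrial-mass and membrane-permeability phenotypes are per cents of healthy-nucleus cells.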
# [1] = 12 h, 1 µM, compound concentration 1 uM
# [2] = 12 h, 10 µM, compound concentration 10 uM
# [3] = 24 h, 1 µM, compound concentration 1 uM
# [4] = 24 h, 10 µM, compound concentration 10 uM
# [5] = 48 h, 1 µM, compound concentration 1 uM
# [6] = 48 h, 10 µM, compound concentration 10 uM
smiles,measurement,setting,value
Cc1c(Cc2ccc3ccccc3n2)c2cc(F)ccc2n1CC(=O)O [TIMAPIPRANT],Population Apoptotic (%),[1],41% and 33%
same,Population Fragmented Nuclei (%),[1],12% and 28%
same,Population Healthy Nuclei (%),[1],67% and 49%
same,Population Hoechst High Intensity Objects (%),[1],5%
same,Population Membrane Permeable-Phenotype (%),[1],1% and 9%
same,Population Mitochondria Different-Phenotype (%),[1],7% and 4%
same,Population Mitotic Cells (%),[1],58% and 66%
same,Population Normal (%),[1],94%
same,Population Pyknosed Nuclei (%),[1],19% and 22%
same,Population Tubulin-Different-Phenotype (%),[1],26% and 43%
same,Total Cell Count,[1],171 and 142
same,Population Apoptotic (%),[2],66% and 53%
same,Population Fragmented Nuclei (%),[2],13% and 26%
same,Population Healthy Nuclei (%),[2],77% and 53%
same,Population Hoechst High Intensity Objects (%),[2],2% and 5%
same,Population Membrane Permeable-Phenotype (%),[2],0% and 1%
same,Population Mitochondria Different-Phenotype (%),[2],7%
same,Population Mitotic Cells (%),[2],33% and 46%
same,Population Normal (%),[2],97% and 95%
same,Population Pyknosed Nuclei (%),[2],8% and 19%
same,Population Tubulin-Different-Phenotype (%),[2],35% and 43%
same,Total Cell Count,[2],147 and 160
same,Population Apoptotic (%),[3],33% and 47%
same,Population Healthy Nuclei (%),[3],73% and 52%
same,Population Hoechst High Intensity Objects (%),[3],1% and 5%
same,Population Membrane Permeable-Phenotype (%),[3],3% and 7%
same,Population Mitochondria Different-Phenotype (%),[3],2% and 4%
same,Population Mitotic Cells (%),[3],66% and 52%
same,Population Normal (%),[3],98% and 94%
same,Population Pyknosed Nuclei (%),[3],17%
same,Population Tubulin-Different-Phenotype (%),[3],26% and 38%
same,Total Cell Count,[3],158 and 142
same,Population Apoptotic (%),[4],66% and 52%
same,Population Fragmented Nuclei (%),[4],14% and 29%
same,Population Healthy Nuclei (%),[4],77% and 58%
same,Population Hoechst High Intensity Objects (%),[4],2% and 7%
same,Population Membrane Permeable-Phenotype (%),[4],0% and 3%
same,Population Mitochondria Different-Phenotype (%),[4],6% and 10%
same,Population Mitotic Cells (%),[4],33% and 47%
same,Population Normal (%),[4],97% and 92%
same,Population Pyknosed Nuclei (%),[4],8% and 12%
same,Population Tubulin-Different-Phenotype (%),[4],30% and 52%
same,Total Cell Count,[4],150 and 164
same,Population Apoptotic (%),[5],72% and 61%
same,Population Fragmented Nuclei (%),[5],15% and 36%
same,Population Healthy Nuclei (%),[5],72% and 48%
same,Population Hoechst High Intensity Objects (%),[5],7% and 6%
same,Population Membrane Permeable-Phenotype (%),[5],0% and 2%
same,Population Mitochondria Different-Phenotype (%),[5],2% and 1%
same,Population Mitotic Cells (%),[5],27% and 38%
same,Population Normal (%),[5],92% and 94%
same,Population Pyknosed Nuclei (%),[5],12% and 14%
same,Population Tubulin-Different-Phenotype (%),[5],25% and 34%
same,Total Cell Count,[5],162 and 150
same,Population Apoptotic (%),[6],66% and 60%
same,Population Fragmented Nuclei (%),[6],18% and 30%
same,Population Healthy Nuclei (%),[6],75% and 59%
same,Population Hoechst High Intensity Objects (%),[6],5% and 2%
same,Population Membrane Permeable-Phenotype (%),[6],0% and 1%
same,Population Mitochondria Different-Phenotype (%),[6],3% and 1%
same,Population Mitotic Cells (%),[6],33% and 40%
same,Population Normal (%),[6],94% and 97%
same,Population Pyknosed Nuclei (%),[6],6% and 9%
same,Population Tubulin-Different-Phenotype (%),[6],31% and 37%
same,Total Cell Count,[6],152 and 157
c1cc(OCCCN2CCCCC2)ccc1CN1CCCCC1 [JNJ-5207852],Population Apoptotic (%),[1],37% and 26%
same,Population Fragmented Nuclei (%),[1],15% and 24%
same,Population Healthy Nuclei (%),[1],64% and 51%
same,Population Hoechst High Intensity Objects (%),[1],1% and 7%
same,Population Membrane Permeable-Phenotype (%),[1],0% and 8%
same,Population Mitochondria Different-Phenotype (%),[1],2% and 5%
same,Population Mitotic Cells (%),[1],62% and 73%
same,Population Normal (%),[1],98% and 92%
same,Population Pyknosed Nuclei (%),[1],20% and 23%
same,Population Tubulin-Different-Phenotype (%),[1],26% and 49%
same,Total Cell Count,[1],181 and 153
same,Population Apoptotic (%),[2],50% and 43%
same,Population Fragmented Nuclei (%),[2],22% and 36%
same,Population Healthy Nuclei (%),[2],68% and 42%
same,Population Hoechst High Intensity Objects (%),[2],1%
same,Population Membrane Permeable-Phenotype (%),[2],0% and 12%
same,Population Mitochondria Different-Phenotype (%),[2],6% and 10%
same,Population Mitotic Cells (%),[2],50% and 56%
same,Population Normal (%),[2],98%
same,Population Pyknosed Nuclei (%),[2],9% and 20%
same,Population Tubulin-Different-Phenotype (%),[2],35% and 60%
same,Total Cell Count,[2],193 and 114
same,Population Apoptotic (%),[3],38% and 33%
same,Population Fragmented Nuclei (%),[3],18% and 28%
same,Population Healthy Nuclei (%),[3],66% and 51%
same,Population Hoechst High Intensity Objects (%),[3],2% and 5%
same,Population Membrane Permeable-Phenotype (%),[3],0% and 5%
same,Population Mitochondria Different-Phenotype (%),[3],2% and 6%
same,Population Mitotic Cells (%),[3],61% and 66%
same,Population Normal (%),[3],97% and 95%
same,Population Pyknosed Nuclei (%),[3],15% and 19%
same,Population Tubulin-Different-Phenotype (%),[3],23% and 55%
same,Total Cell Count,[3],176 and 160
same,Population Apoptotic (%),[4],60% and 41%
same,Population Fragmented Nuclei (%),[4],24% and 45%
same,Population Healthy Nuclei (%),[4],65% and 38%
same,Population Hoechst High Intensity Objects (%),[4],1% and 5%
same,Population Membrane Permeable-Phenotype (%),[4],0% and 4%
same,Population Mitochondria Different-Phenotype (%),[4],6% and 13%
same,Population Mitotic Cells (%),[4],40% and 58%
same,Population Normal (%),[4],99% and 94%
same,Population Pyknosed Nuclei (%),[4],10% and 15%
same,Population Tubulin-Different-Phenotype (%),[4],34% and 67%
same,Total Cell Count,[4],201 and 118
same,Population Apoptotic (%),[5],70% and 44%
same,Population Fragmented Nuclei (%),[5],18% and 32%
same,Population Healthy Nuclei (%),[5],63% and 48%
same,Population Hoechst High Intensity Objects (%),[5],2% and 4%
same,Population Membrane Permeable-Phenotype (%),[5],0% and 5%
same,Population Mitochondria Different-Phenotype (%),[5],2%
same,Population Mitotic Cells (%),[5],29% and 55%
same,Population Normal (%),[5],97% and 95%
same,Population Pyknosed Nuclei (%),[5],17% and 18%
same,Population Tubulin-Different-Phenotype (%),[5],23% and 50%
same,Total Cell Count,[5],184 and 160
same,Population Apoptotic (%),[6],55% and 30%
same,Population Fragmented Nuclei (%),[6],19% and 48%
same,Population Healthy Nuclei (%),[6],70% and 41%
same,Population Hoechst High Intensity Objects (%),[6],2% and 3%
same,Population Membrane Permeable-Phenotype (%),[6],0% and 5%
same,Population Mitochondria Different-Phenotype (%),[6],2% and 11%
same,Population Mitotic Cells (%),[6],44% and 69%
same,Population Normal (%),[6],97% and 96%
same,Population Pyknosed Nuclei (%),[6],9% and 10%
same,Population Tubulin-Different-Phenotype (%),[6],34% and 66%
same,Total Cell Count,[6],189 and 132
